# CASP6 VEID inh: inhibitors of human caspase-6; inhibition, % at 12.5 µM; AID 686996; P55212; 350,000 tested, 0.53% active; purified caspase-6, Z-VEID-R110 cleavage fluorescence;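 active = mean inhibition across replicates at least about 35%, with every replicate also reaching that limit, limit read from the data; inconclusive = only one of the two criteria met; inactive = neither criterion met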
# Target sequence (P55212 24-179 limits assumed): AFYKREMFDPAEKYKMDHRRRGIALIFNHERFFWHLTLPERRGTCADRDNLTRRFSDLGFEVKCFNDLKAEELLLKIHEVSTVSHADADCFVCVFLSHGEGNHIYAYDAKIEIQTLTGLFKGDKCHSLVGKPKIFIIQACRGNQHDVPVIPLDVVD
# Target sequence (P55212 194-293 limits assumed): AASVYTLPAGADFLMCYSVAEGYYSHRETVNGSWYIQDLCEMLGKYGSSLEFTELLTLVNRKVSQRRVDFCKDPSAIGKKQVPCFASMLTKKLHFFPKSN
# Vif imaging: blocks HIV Vif function; 340,000 tested, 0.35% active; inhibition, % at 7.49 µM; HEK293T cells, Vif self-association by quenched fluorescence, imaging, 24 h; AID 602346; in the data active = inhibition above about 50%, passing the limit was not always enough; inconclusive = no clear call, values can overlap the other calls; inactive = below about 31%
# T cell modulator: modulates CD8 T cell binding to vesicles; response (vesicle binding), % at 7 µM; 330,000 tested, 0.068% active; 2C CD8+ T cell-vesicle binding, flow cytometry; hits give low values; AID 2052;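 active = response, share of CD8 T cells binding vesicles, and their 90th percentile fluorescence all below set limits, cut at about 80% in these data, passing the limit was not always enough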;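 note: values below 100% mean blocked vesicle binding to the CD8+ T cells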
#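 incubation = binding step 1.5 h, 37 °C, antibody labelling 20 min, ice | test system = 2C mouse CD8+ T cells | read-out basis = percent CD8+ FL2 mean versus row control | controls = Peptide-free naked vesicles (low) and QL9 vesicles with 0.7% DMSO vehicle (high) | detection = flow cytometry of vesicle-bound cells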
# Myeloid diff 2: compounds promoting myeloid differentiation; 360,000 tested, 1% active; calls only at 10 µM; ER-HoxA9 myeloid progenitors, lysozyme-GFP differentiation, flow cytometry;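 active = normalized GFP-positive differentiation at or above the plate's own cutoff, the solvent-only control mean plus 3 SD; inconclusive = no clear call, values can overlap the other calls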;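 note: cells exposed to compound for four days before flow analysis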
# Numbers stand for hits; n = inactive; u = inconclusive; x = no result given; + = active, no number. Hits are enriched below; roughly 1.4% of the tested compounds scored in any of these assays.
SMILES,CASP6 VEID inh,Vif imaging,T cell modulator,Myeloid diff 2
O=C(NCc1cc(C(F)(F)F)ccc1Cl)c1cccc2c1C(=O)c1ccc(N3CCC(N4CCCCC4)CC3)cc1S2(=O)=O,n,n,x,+
CC(=O)c1ccc(NC(=O)c2noc3c2CCC3)cc1,n,n,n,n
CC1=C(C(=O)N(C(C)C)C(C)C)CC(CC(=O)NC(c2ccccc2)c2ccccc2)C(=O)N1Cc1ccc(C(C)(C)C)cc1 (configuration not stated),n,n,x,+
CCCCCCOC(=O)C(C#N)c1nc2ccccc2nc1N1CCOCC1 (configuration not stated),x,181.8,n,n
Cc1nn(C)c(C)c1N1C(=O)c2cccc3c(Br)ccc(c23)C1=O,x,x,n,+
COc1ccc(-c2cc(=O)oc3c(C)c(OC(C)C(C)=O)ccc23)cc1 (configuration not stated),n,n,n,+
COC(=O)C[C@H]1CC[C@H]2[C@@H](COc3ccc(NC(=O)c4cccs4)cc3C(=O)N2C)O1,n,x,x,x
N#C/C(=C(/O)COC(=O)CSc1ccc(Cl)cc1)c1nc2ccccc2[nH]1,n,n,n,+
CC(=O)N(C)C[C@@H]1Oc2cc(C3=CCCC3)ccc2S(=O)(=O)N([C@H](C)CO)C[C@H]1C,n,x,x,x
O=C(CSCc1ccc(F)cc1)N1CCN(c2ccc(F)cc2)CC1,x,n,n,n
CCOc1cc(/C=C2/NC(=O)NC2=O)cc(Br)c1OCc1ccc(C(=O)O)cc1,43,n,n,n
Cc1cc(/C=N/NC(=O)C(O)(c2ccccc2)c2ccccc2)c(C)n1-c1cccc(C(=O)O)c1,43.5,n,n,n
O=C1C=CC2(C=C1)O[C@H](Cc1ccccc1)[C@@H](Cc1ccccc1)O2,n,n,x,+
CO[C@H]1CN(C)C(=O)c2ccc(NS(=O)(=O)c3ccc(-c4ccccc4)cc3)cc2OC[C@@H](C)NC[C@@H]1C,n,x,x,x
CCOc1cc(N2CCOCC2)c(OCC)cc1NS(=O)(=O)c1cc(NC(C)=O)ccc1OC,36.7,n,n,n
CN(C)CCNC(=O)/C(=C/c1ccc(-c2cccc(Cl)c2)o1)NC(=O)c1ccccc1,x,n,n,n
CCC1C(=O)N=C(SCC(=O)Nc2nc3ccccc3s2)NC1=O (configuration not stated),40.4,n,n,n
CN1C(=O)c2cc(NC(=O)C3CCOCC3)ccc2OC[C@@H]2O[C@@H](CC(=O)O)CC[C@@H]21,n,x,x,x
CCCC(=O)Nc1ccc2c(c1)OC[C@H](C)N(C(=O)CC)C[C@@H](C)[C@H](OC)CN(C)C2=O,n,x,x,x
O=C(NCc1ccccc1)C(=O)NCC1OCCN1C(=O)c1cccs1 (configuration not stated),n,n,n,n
Cc1ccc(C(=O)Nc2ccc3c(c2)C(=O)N(CC2CCCO2)C3=O)cc1 (configuration not stated),n,n,65,n
CCOc1ccc2cc(/C=C/C(=O)c3ccco3)c(Cl)nc2c1,x,u,n,+
COc1ccc(C(=O)NC2CCCCCC2)cc1S(=O)(=O)N1CCCC1,n,n,n,n
COc1ccc(C)cc1NC(=O)C1CCN(C(=O)c2ccco2)CC1,n,54,n,n
O=c1c2ccccc2nc(/C=C/c2cccnc2)n1Cc1ccccc1,46.5,n,x,n
SMILES,CASP6 VEID inh,Vif imaging,T cell modulator,Myeloid diff 2
CCOC(=O)C1=C(O)c2ccccc2C(=O)/C1=C\c1ccc(C)cc1,x,n,n,+
O=C(C[C@H]1CC[C@H]2NC[C@H](O)COC[C@@H]2O1)NC1Cc2ccccc2C1,n,x,x,x
Cc1cc(-c2ccc(N3CCOCC3)cc2)nc2ccccc12,n,n,n,+
Cn1c(/C(C#N)=C/c2ccc(-c3ccc(S(N)(=O)=O)cc3)o2)nc2ccccc21,x,n,n,+
CC(C)(C)[C@H]1C=C(C(=O)N2CCCCCCC2)O[C@@H](OCc2ccc(CO)cc2)C1,n,x,x,x
COc1cccc(-c2cn(CC[C@@H]3CC[C@@H](NS(=O)(=O)Cc4ccccc4)[C@H](CO)O3)nn2)c1,n,x,x,x
COc1ccc(-c2nc(CCl)cs2)cc1,n,n,n,n
N#CC(C(=O)NCCc1ccccc1)c1nc2ccccc2nc1N1CCCCC1 (configuration not stated),x,n,n,n
NC(Cc1ccc(C(F)(F)F)cc1)c1csc(NC(=O)Nc2ccccc2Oc2ccccc2)n1 (configuration not stated),n,n,x,+
O=C(O)COc1ccc2c(c1)O/C(=C\c1ccco1)C2=O,51.7,n,n,n
CCCNC(=O)[C@H]1[C@H](CO)[C@H]2Cn3c(ccc(-c4ccc(F)cc4)c3=O)[C@H]2N1CC1CC1,n,x,x,x
COc1ccc(-c2nnc3n2N=C(C)CS3)cc1,x,n,n,n
CC(C)(C)OC(=O)N1CCC(Cc2cc(-c3ccccc3)no2)(C(=O)O)CC1,n,n,n,n
COC(=O)C1=C(C)N(Cc2ccccc2)C(=NCCc2cccnc2)N[C@H]1c1ccc(Br)cc1,x,x,n,+
O=C(O)c1ccc(NC(=O)c2ccc3c(c2)C(=O)N(CC2CCCO2)C3=O)cc1 (configuration not stated),n,n,n,n
C1=C2C[N+]3(CCCC3)CC2Cc2ccc3ccccc3c21 (configuration not stated),n,n,n,+
Cc1nc2c(cnn2-c2ccccc2Cl)c(=O)n1-c1ccc(N2CCC(C)CC2)cc1,x,n,n,+
COc1cccc(-c2ccc([C@@H]3[C@H](CO)N(C(=O)C4CC4)C34CN(C(C)=O)C4)cc2)c1,n,x,x,x
C[C@@H]1CN([C@@H](C)CO)S(=O)(=O)c2ccc(C#Cc3ccccc3)cc2O[C@H]1CN(C)C,n,x,x,x
Cc1sc(NC(=O)c2ccco2)c(C(c2cccnc2)N2CCN(c3ccc(F)cc3)CC2)c1C (configuration not stated),n,n,n,+
O=C(Nc1cccnc1Cl)c1ccc(=O)oc1,54,n,n,n
COc1ccc(Nc2nc(-c3c[nH]c4ccccc34)cs2)cc1,n,n,n,+
NC(CCc1ccccc1)c1csc(Nc2ccc(C(=O)c3ccccc3)cc2)n1 (configuration not stated),n,56.8,x,n
CC1(C)N=C(N)N=C(N)N1c1ccc(OCC(=O)N2CCOCC2)c(Cl)c1,n,n,x,+
C[C@@H]1CN([C@H](C)CO)S(=O)(=O)c2ccc(C#Cc3ccncc3)cc2O[C@@H]1CN(C)C(=O)C1CCOCC1,n,x,x,x
SMILES,CASP6 VEID inh,Vif imaging,T cell modulator,Myeloid diff 2
CC(C)NC(=O)N(C)C[C@H]1OCCCC[C@@H](C)Oc2ccc(NC(=O)CCC(F)(F)F)cc2C(=O)N([C@@H](C)CO)C[C@H]1C,n,x,x,x
O=C(C[C@H]1CC[C@@H]2[C@H](COC[C@H](O)CN2C(=O)c2ccc(F)cc2)O1)Nc1nccs1,n,x,x,x
Cc1ccc(S(=O)(=O)N2CCCN(c3nc4cc(C)ccc4cc3C#N)CC2)cc1,x,n,n,+
Cc1ccc(N(C)C(=O)c2cc(S(=O)(=O)N3CCc4ccccc43)cn2C)cc1,n,x,n,n
COc1ccc(NC(=O)Nc2ccc(O)c3ccccc23)cc1,n,x,37.0,x
O=C(C[C@@H]1C[C@@H]2c3cc(NC(=O)C4CCOCC4)ccc3O[C@@H]2[C@@H](CO)O1)NCc1ccccc1F,n,x,x,x
COc1cc(N(C)C)ccc1C=c1c2ccccc2n2c1cc(-c1ccccc1)[n+]2C,61.3,n,x,x
Cc1cccc(NC(=O)CSc2nnc(CSc3nc(C)cc(C)n3)n2Cc2ccco2)c1,x,n,n,+
COc1ccc(S(=O)(=O)Nc2ccc3c(c2)C(=O)N([C@@H](C)CO)C[C@@H](C)[C@@H](CN(C)C(=O)Nc2cccc4ccccc24)O3)cc1,n,x,x,x
O=C(NC1CCCCCCC1)c1c(O)c2ccccc2[nH]c1=O,x,n,n,n
